These results are taken from ChEMBL document CHEMBL3228016, “Antiallergy agents. 1. 1,6-Dihydro-6-oxo-2-phenylpyrimidine-5-carboxylic acids and esters” (1979).

SMILES strings stand for the structures.

The subject of one assay is Rattus norvegicus. Briefly: Antiallergic activity in po dosed Sprague-Dawley rat passive cutaneous analphylaxis model assessed as inhibition of allergic response administered 30 mins prior to antigen challenge. It is filed as functional. The following applies: read-out: ID50 (the source's name). Summed up: (§1)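 Male Sprague-Dawley rat passive cutaneous anaphylaxis (modified Ovary method), with a 24 h sensitization-to-challenge interval. The agent was dissolved in saline and given iv at the time of antigen challenge or po 30 min before challenge. The dose inhibiting the response by 50% was determined; significance was p ≤ 0.05 by Student's t test.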
Turning to `O=C([O-])c1cc(=O)c2c(OCC(O)COc3cccc4oc(C(=O)[O-])cc(=O)c34)cccc2o1.[Na+].[Na+]` [CROMOLYN SODIUM], the ED50 is ≥ 30 mg/kg.

Another assay deals with Rattus norvegicus. Briefly: Antiallergic activity in iv dosed Sprague-Dawley rat passive cutaneous analphylaxis model assessed as inhibition of allergic response administered at the time of antigen challenge. It is filed as functional. As to conditions: read-out: ID50 (the source's name). The procedure, abridged: as §1
As to `O=C([O-])c1cc(=O)c2c(OCC(O)COc3cccc4oc(C(=O)[O-])cc(=O)c34)cccc2o1.[Na+].[Na+]` [CROMOLYN SODIUM], the ED50 is 0.3 mg/kg.

Another assay has as its system Rattus norvegicus. Kind of assay: Antiallergic activity in po dosed Sprague-Dawley rat passive cutaneous analphylaxis model assessed as inhibition of allergic response administered 10 mins prior to antigen challenge. It is filed as functional. The following applies: read-out: ID50 (the source's name). The procedure, abridged: (§2)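 Modified Ovary rat passive cutaneous anaphylaxis screen in male Sprague-Dawley rats, with 24 h between sensitization and antigen challenge. Acidic compounds were dissolved in aqueous NaHCO3 where possible; others were suspended in aqueous sodium citrate with Tween 40/sodium carboxymethylcellulose. Dosing was iv 1 min or po 10 min before challenge. ID50 is the dose giving 50% inhibition of the response; significance was p ≤ 0.05 by Student's t test.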
In the case of `CCOC(=O)c1cnc(-c2ccccc2)nc1O`, the ED50 is > 20 mg/kg. The same measure, in the same setting: with `CCOC(=O)c1cnc(-c2cccc(OC)c2)nc1O` the figure was 10 mg/kg; with `CCOC(=O)c1cnc(-c2ccccc2OCC(C)C)[nH]c1=O`, 3 mg/kg.

As to `O=C(O)c1cnc(-c2ccccc2)[nH]c1=O`, the ED50 stood at 50 mg/kg. For `O=C(O)c1cnc(-c2ccccc2F)[nH]c1=O`, the ED50 was determined as 5 mg/kg. With `O=C(O)c1cnc(-c2ccccc2Cl)[nH]c1=O`, the ED50 amounted to 5 mg/kg. Still for that read-out and setting: next, `O=C(O)c1cnc(-c2ccccc2[N+](=O)[O-])[nH]c1=O`: > 50 mg/kg. The same measure, in the same setting: with `Nc1ccccc1-c1ncc(C(=O)O)c(=O)[nH]1` the figure was 50 mg/kg. Same read-out and setting: next, `O=C(O)c1cnc(-c2ccccc2O)[nH]c1=O`: > 5 mg/kg; `COc1ccccc1-c1ncc(C(=O)O)c(=O)[nH]1`: 10 mg/kg. Turning to `CCOc1ccccc1-c1ncc(C(=O)O)c(=O)[nH]1`, the ED50 is 0.5 mg/kg. `CCCOc1ccccc1-c1ncc(C(=O)O)c(=O)[nH]1`: the ED50 stood at 0.9 mg/kg.

On to `CC(C)Oc1ccccc1-c1ncc(C(=O)O)c(=O)[nH]1`, for which the ED50 worked out at 0.8 mg/kg. The same measure, in the same setting: with `CCCCOc1ccccc1-c1ncc(C(=O)O)c(=O)[nH]1` the figure was 0.5 mg/kg. On the same count and under the same terms, next, `CC(C)COc1ccccc1-c1ncc(C(=O)O)c(=O)[nH]1`: 0.5 mg/kg; `CCC(C)Oc1ccccc1-c1ncc(C(=O)O)c(=O)[nH]1` (configuration not stated): 0.5 mg/kg. With `CCCCCOc1ccccc1-c1ncc(C(=O)O)c(=O)[nH]1`, the ED50 was determined as 3 mg/kg.

As to `C=CCOc1ccccc1-c1ncc(C(=O)O)c(=O)[nH]1`, the ED50 was 0.5 mg/kg. As to `O=C(O)c1cnc(-c2ccccc2OCC2CC2)[nH]c1=O`, the ED50 was determined as 0.1 mg/kg. Same read-out and setting: next, `O=C(O)c1cnc(-c2ccccc2OCc2ccccc2)[nH]c1=O`: 5 mg/kg.

With `CSc1ccccc1-c1ncc(C(=O)O)c(=O)[nH]1`, the ED50 is > 20 mg/kg. In the case of `CCSc1ccccc1-c1ncc(C(=O)O)c(=O)[nH]1`, the ED50 was 25 mg/kg. `C[S+]([O-])c1ccccc1-c1ncc(C(=O)O)c(=O)[nH]1` (configuration not stated): the ED50 is > 5 mg/kg. Still for that read-out and setting: with `O=C(O)c1cnc(-c2cccc(C(F)(F)F)c2)[nH]c1=O` the figure was 33 mg/kg; with `COc1cccc(-c2ncc(C(=O)O)c(=O)[nH]2)c1`, 10 mg/kg; with `CCOc1cccc(-c2ncc(C(=O)O)c(=O)[nH]2)c1`, 5 mg/kg. On the same count and under the same terms, next, `O=C(O)c1cnc(-c2ccc(Cl)cc2)[nH]c1=O`: 5 mg/kg. With `O=C(O)c1cnc(-c2ccc(C(F)(F)F)cc2)[nH]c1=O`, the ED50 was > 5 mg/kg.

For the molecule `COc1ccc(-c2ncc(C(=O)O)c(=O)[nH]2)cc1`, the ED50 is > 5 mg/kg. Still for that read-out and setting: with `C=CCc1cccc(-c2ncc(C(=O)O)c(=O)[nH]2)c1O` the figure was > 0.5 mg/kg; with `COc1ccc(-c2ncc(C(=O)O)c(=O)[nH]2)c(OC)c1`, 5 mg/kg.

For the molecule `COc1ccc(OC)c(-c2ncc(C(=O)O)c(=O)[nH]2)c1`, the ED50 worked out at 1 mg/kg.

Consider `CCOc1ccc(Cl)cc1-c1ncc(C(=O)O)c(=O)[nH]1`, for which the ED50 is 0.5 mg/kg. Same read-out and setting: with `CCOc1ccc(OC)cc1-c1ncc(C(=O)O)c(=O)[nH]1` the figure was 0.2 mg/kg. Still for that read-out and setting: with `CCOc1ccc(C(=O)O)cc1-c1ncc(C(=O)O)c(=O)[nH]1` the figure was 25 mg/kg. For the molecule `CCOc1ccc([N+](=O)[O-])cc1-c1ncc(C(=O)O)c(=O)[nH]1`, the ED50 worked out at 25 mg/kg. With `CCOc1ccc(N)cc1-c1ncc(C(=O)O)c(=O)[nH]1`, the ED50 stood at 1.2 mg/kg. Still for that read-out and setting: next, `CCOc1ccc(N(C)C)cc1-c1ncc(C(=O)O)c(=O)[nH]1`: 0.3 mg/kg; `CCOC(=O)C(=O)Nc1ccc(OCC)c(-c2ncc(C(=O)O)c(=O)[nH]2)c1`: 25 mg/kg. The same measure, in the same setting: next, `CCOc1ccc(S(N)(=O)=O)cc1-c1ncc(C(=O)O)c(=O)[nH]1`: > 50 mg/kg; `CCOc1ccc(S(=O)(=O)N(C)C)cc1-c1ncc(C(=O)O)c(=O)[nH]1`: > 50 mg/kg. Still for that read-out and setting: next, `CCOc1ccc(S(=O)(=O)N(CC)CC)cc1-c1ncc(C(=O)O)c(=O)[nH]1`: 40 mg/kg.

Consider `CCOc1ccc(S(=O)(=O)N(C)C(C)C)cc1-c1ncc(C(=O)O)c(=O)[nH]1`, for which the ED50 is > 10 mg/kg. Still for that read-out and setting: with `CCCOc1ccc(OC)cc1-c1ncc(C(=O)O)c(=O)[nH]1` the figure was 0.3 mg/kg; with `CCOC(=O)c1cnc(-c2ccccc2F)[nH]c1=O`, > 10 mg/kg; with `CCOC(=O)c1cnc(-c2ccccc2Cl)[nH]c1=O`, 5 mg/kg. As for `CCOC(=O)c1cnc(-c2ccccc2O)[nH]c1=O`, the ED50 is 5 mg/kg. For the molecule `CCOC(=O)c1cnc(-c2ccccc2OC)[nH]c1=O`, the ED50 came out at 10 mg/kg. As for `CCOC(=O)c1cnc(-c2ccccc2OCC)[nH]c1=O`, the ED50 worked out at 2 mg/kg.

Regarding `CCCOc1ccccc1-c1ncc(C(=O)OCC)c(=O)[nH]1`, the ED50 turned out to be 5 mg/kg. On to `CCOC(=O)c1cnc(-c2ccccc2OC(C)C)[nH]c1=O`, for which the ED50 came to 2 mg/kg. In the case of `CCCCOc1ccccc1-c1ncc(C(=O)OCC)c(=O)[nH]1`, the ED50 is 0.5 mg/kg. The same measure, in the same setting: next, `CCOC(=O)c1cnc(-c2ccccc2OC(C)CC)[nH]c1=O` (configuration not stated): 0.5 mg/kg; `CCCCCOc1ccccc1-c1ncc(C(=O)OCC)c(=O)[nH]1`: 2 mg/kg. For the molecule `C=CCOc1ccccc1-c1ncc(C(=O)OCC)c(=O)[nH]1`, the ED50 was found to be 0.5 mg/kg. For the molecule `CCOC(=O)c1cnc(-c2ccccc2OCC2CC2)[nH]c1=O`, the ED50 came out at 0.3 mg/kg.

As to `CCOC(=O)c1cnc(-c2ccccc2OCc2ccccc2)[nH]c1=O`, the ED50 is > 5 mg/kg. Same read-out and setting: next, `CCOC(=O)c1cnc(-c2ccccc2SC)[nH]c1=O`: > 25 mg/kg; `CCOC(=O)c1cnc(-c2ccccc2SCC)[nH]c1=O`: > 5 mg/kg. Still for that read-out and setting: next, `CCOC(=O)c1cnc(-c2cccc(C(F)(F)F)c2)[nH]c1=O`: 50 mg/kg. For `CCOC(=O)c1cnc(-c2cccc(OCC)c2)[nH]c1=O`, the ED50 came out at 50 mg/kg. Turning to `CCOC(=O)c1cnc(-c2ccc(Cl)cc2)[nH]c1=O`, the ED50 is > 30 mg/kg. As to `CCOC(=O)c1cnc(-c2ccc(C(F)(F)F)cc2)[nH]c1=O`, the ED50 is > 5 mg/kg. Still for that read-out and setting: next, `CCOC(=O)c1cnc(-c2ccc(OC)cc2)[nH]c1=O`: 30 mg/kg; `CCOC(=O)c1cnc(-c2ccc(OC)cc2OC)[nH]c1=O`: 5 mg/kg. On the same count and under the same terms, with `CCOC(=O)c1cnc(-c2cc(OC)ccc2OC)[nH]c1=O` the figure was 5 mg/kg; with `CCOC(=O)c1cnc(-c2cc(Cl)ccc2OCC)[nH]c1=O`, 0.5 mg/kg.

In the case of `CCOC(=O)c1cnc(-c2cc(OC)ccc2OCC)[nH]c1=O`, the ED50 is 0.3 mg/kg. Same read-out and setting: next, `CCOC(=O)c1ccc(OCC)c(-c2ncc(C(=O)OCC)c(=O)[nH]2)c1`: 1 mg/kg; `CCOC(=O)c1cnc(-c2cc([N+](=O)[O-])ccc2OCC)[nH]c1=O`: 5 mg/kg; `CCOC(=O)c1cnc(-c2cc(N)ccc2OCC)[nH]c1=O`: 0.5 mg/kg. The same measure, in the same setting: next, `CCOC(=O)C(=O)Nc1ccc(OCC)c(-c2ncc(C(=O)OCC)c(=O)[nH]2)c1`: 5 mg/kg; `CCOC(=O)c1cnc(-c2cc(S(N)(=O)=O)ccc2OCC)[nH]c1=O`: 50 mg/kg; `CCOC(=O)c1cnc(-c2cc(S(=O)(=O)N(C)C)ccc2OCC)[nH]c1=O`: 50 mg/kg.

On to `CCOC(=O)c1cnc(-c2cc(S(=O)(=O)N(CC)CC)ccc2OCC)[nH]c1=O`, for which the ED50 stood at 10 mg/kg. Consider `CCOC(=O)c1cnc(-c2cc(S(=O)(=O)N(C)C(C)C)ccc2OCC)[nH]c1=O`, for which the ED50 was > 10 mg/kg.

Consider `CCCOc1ccc(OC)cc1-c1ncc(C(=O)OCC)c(=O)[nH]1`, for which the ED50 stood at 0.7 mg/kg. For `CCOC(=O)c1cnc(-c2cc([N+](=O)[O-])cc([N+](=O)[O-])c2OCC)[nH]c1=O`, the ED50 was > 50 mg/kg. `Cn1c(-c2ccccc2)ncc(C(=O)O)c1=O`: the ED50 was 50 mg/kg.

For the molecule `CCOC(=O)c1cnc(-c2ccccc2)n(C)c1=O`, the ED50 was > 5 mg/kg. As to `CCOc1ccccc1-c1ncc(C(=O)O)c(=O)n1C`, the ED50 was > 50 mg/kg.

For `CCOC(=O)c1cnc(-c2ccccc2OCC)n(C)c1=O`, the ED50 was > 40 mg/kg. Turning to `CCOc1ccccc1-c1nc(=O)c(C(=O)O)cn1C`, the ED50 is > 40 mg/kg. Turning to `COc1nc(-c2ccccc2)ncc1C(=O)O`, the ED50 is > 10 mg/kg. The same measure, in the same setting: with `CCOC(=O)c1cnc(-c2ccccc2)nc1OC` the figure was > 5 mg/kg; with `CCOc1ccccc1-c1ncc(C(=O)O)c(OC)n1`, > 5 mg/kg. The same measure, in the same setting: next, `CC1Cc2cccc(-c3ncc(C(=O)O)c(=O)[nH]3)c2O1` (racemic): 5 mg/kg; `CCOC(=O)c1cnc(-c2cccc3c2OC(C)C3)[nH]c1=O` (racemic): 5 mg/kg.

The subject of a further assay is Rattus norvegicus. Briefly: Antiallergic activity in iv dosed Sprague-Dawley rat passive cutaneous analphylaxis model assessed as inhibition of allergic response administered 1 min prior to antigen challenge. It is filed as functional. The following applies: read-out: ID50 (the source's name). The procedure, abridged: as §2
For the molecule `CCOc1ccccc1-c1ncc(C(=O)O)c(=O)[nH]1`, the ED50 worked out at 0.07 mg/kg. Still for that read-out and setting: with `CCOC(=O)c1cn(C)c(-c2ccccc2OCC)nc1=O` the figure was > 1 mg/kg.
